Test results reported in ChEMBL document CHEMBL1121893, “N-Aralkyl substitution of 2-amino-5,6- and -6,7-dihydroxy-1,2,3,4-tetrahydronaphthalenes. 1. Cardiac and pressor/depressor activities” (J Med Chem, 1981).
Activity calls are given as the source filed them. The rule behind the calls is not given here.

Columns and labels:
[1] = species: Canis familiaris; assay: Cardioselectivity expressed as change in blood pressure for 100% increase in right ventricular contractile force in dogs; format: functional, Canis lupus familiaris
How it was run: (§1)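 Mongrel dogs of either sex, anesthetized with pentobarbital sodium (30 mg/kg iv) and ventilated. Femoral-artery blood pressure, heart rate and right ventricular contractile force were recorded, the force by strain gauge with the muscle stretched to 140% of in situ length. After 30 min equilibration, iv bolus doses in saline with 0.5 mg/mL bisulfite were doubled until contractile force rose 100%. Peak responses were taken.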

[2] = species: Canis familiaris; assay: Cardioselectivity expressed as change in blood pressure for 50% increase in right ventricular contractile force in dogs; format: functional, Canis lupus familiaris
How it was run: (§2)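 Mongrel dogs of either sex, pentobarbital sodium anaesthesia (30 mg/kg iv, supplemented as needed), ventilated. Femoral arterial BP recorded, drugs given into a forelimb vein as iv boluses in saline with 0.5 mg/mL sodium bisulfite. Right ventricular CF measured by Walton-Brodie strain gauge. Peak response taken per dose, doses raised in 2-fold steps until CF rose 100%. HR and BP changes read at 50% and 100% CF increase. Means ± SEM.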

[3] = species: Canis familiaris; assay: Ionotropic selectivity expressed as change in heart rate for 50 percent increase in right ventricular contractile force in dogs; format: functional, Canis lupus familiaris; how it was run: as §2
[4] = species: Canis familiaris; assay: Inotropic potency expressed as 100 percent increase in right ventricular contractile force in dogs; format: functional, Canis lupus familiaris, Heart right ventricle; how it was run: as §1
[5] = species: Canis familiaris; assay: Inotropic potency expressed as 50 percent increase in right ventricular contractile force in dogs; format: functional, Canis lupus familiaris, Heart right ventricle; how it was run: as §2
[6] = species: Cavia porcellus; assay: (§3) Effective concentration for increasing potency force in guinea pig isolated left atria; format: functional
How it was run: (§4)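 Isolated guinea pig left and right atria, field stimulated with 5 ms pulses and allowed to stabilise 60 min with periodic washing. An isoproterenol cumulative concentration-response curve was run first, tissues washed, then a cumulative curve with the test compound. Force was read in both atria and rate in right atria. Intrinsic activity = maximal response ÷ isoproterenol maximum. EC20 was given where EC50 was not reached. Means ± SE.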

[7] = species: Cavia porcellus; assay: Compound was tested for or relative intrinsic activity in guinea pig isolated atrium left atria; format: functional, Cardiac atrium; how it was run: as §4
[8] = species: Cavia porcellus; assay: Compound was tested for relative intrinsic activity in guinea pig isolated atrium right atria; format: functional, Cardiac atrium; how it was run: as §4
[9] = species: Cavia porcellus; assay: Effective concentration for increasing potency in guinea pig isolated right atria; format: functional; how it was run: as §4
[10] = species: Canis familiaris; assay: Ionotropic selectivity expressed as change in heart rate for 100 percent increase in right ventricular contractile force in dogs; format: functional, Canis lupus familiaris; how it was run: as §1
[11] = species: Cavia porcellus; assay: (§5) Effective concentration for increasing potency rate in guinea pig isolated right atria; format: functional; how it was run: as §4
[12] = Percentage increase in contractile force was determined by the effect of DMI (desmethylimipramine, 1 mg/kg, iv) at 50 ug/kg
[13] = species: Canis familiaris; assay: Cardioselectivity expressed as change in blood pressure for 100% increase in right ventricular contractile force in dogs; CF(100) levels not obtained; format: functional, organism-based; conditions: Canis lupus familiaris; how it was run: as §2
[14] = species: Canis familiaris; assay: Ionotropic selectivity expressed as change in heart rate for 100 percent increase in right ventricular contractile force in dogs; CF(100) levels not obtained; format: functional, organism-based; conditions: Canis lupus familiaris; how it was run: as §2
[15] = species: Canis familiaris; assay: Inotropic potency expressed as 100 percent increase in right ventricular contractile force in dogs; CF(100) levels not obtained; CF(100) levels not obtained; format: functional, organism-based; conditions: Canis lupus familiaris; Heart right ventricle; how it was run: as §2
[16] = species: Cavia porcellus; assay: as §3; format: functional; remark: listed apart in the source
[17] = species: Cavia porcellus; assay: as §5; format: functional; remark: listed apart in the source
How it was run: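 Isolated atria were stabilized 60 min with periodic washing. A cumulative isoproterenol concentration-response curve was run, then washed out. A cumulative curve with the test compound followed. The EC50 was derived, or EC20 where 50% was not reached. Intrinsic activity is the maximal response relative to isoproterenol maximum.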

[18] = species: Canis familiaris; assay: Inotropic potency expressed as 100 percent increase in right ventricular contractile force in dogs; CF(100) levels not obtained; format: functional, organism-based; conditions: Canis lupus familiaris; Heart right ventricle; how it was run: as §2
[19] = species: Canis familiaris; assay: Cardioselectivity expressed as change in blood pressure for 100% increase in right ventricular contractile force in dogs; CF(100) level not obtained; format: functional, organism-based; conditions: Canis lupus familiaris; how it was run: as §2
[20] = species: Canis familiaris; assay: Ionotropic selectivity expressed as change in heart rate for 100 percent increase in right ventricular contractile force in dogs; CF(100) level not obtained; format: functional, organism-based; conditions: Canis lupus familiaris; how it was run: as §2
[21] = species: Canis familiaris; assay: Inotropic potency expressed as 100 percent increase in right ventricular contractile force in dogs; CF(100) level not obtained; format: functional, organism-based; conditions: Canis lupus familiaris; Heart right ventricle; how it was run: as §2

Row | Compound | BP [1] | BP [2] | HR [3] | Potency [4] | Potency [5] | EC50 [6] | RIA [7] | RIA [8] | HR [10] | EC50 [11] | further results
1 | Oc1ccc(CCNC2CCc3cc(O)c(O)cc3C2)cc1O (centres undefined) | 72 mmHg | 50 mmHg | 11 beats min-1 | 189 nM/kg | 85 nM/kg | 1.5 µM | 0.84 | 0.67 | 30 beats min-1 | – | EC50 [9]: 16 µM
2 | NC1CCc2cc(O)c(O)cc2C1 (centres undefined) | 61 mmHg | 29 mmHg | -12 beats min-1 | 457 nM/kg | 173 nM/kg | 2.5 µM | 1.06 | 0.61 | 21 beats min-1 | 33 µM | Increase [12]: 5%
3 | NCCc1ccc(O)c(O)c1 [DOPAMINE] | -5 mmHg | -15 mmHg | 5 beats min-1 | 125 nM/kg | 58.1 nM/kg | 1.7 µM | 1.15 | 1 | 12 beats min-1 | 1.5 µM | –
4 | NC1CCc2c(ccc(O)c2O)C1 (centres undefined) | – | 41 mmHg | 11 beats min-1 | – | 410 nM/kg | 4.4 µM | 1.05 | 0.69 | – | 38 µM | BP [13]: inactive; HR [14]: inactive; Potency [15]: inactive; Increase [12]: 18%
5 | CC(C)NCC(O)c1ccc(O)c(O)c1 (centres undefined) [ISOPROTERENOL] | -27 mmHg | -17 mmHg | 13 beats min-1 | 0.35 nM/kg | 0.11 nM/kg | 0.0032 µM | 1 | 1 | 35 beats min-1 | 0.0062 µM | –
6 | CC(CCc1ccc(O)c(O)c1)NC1CCc2cc(O)c(O)cc2C1 (centres undefined) | -11 mmHg | -36 mmHg | 20 beats min-1 | 109 nM/kg | 24.6 nM/kg | – | – | 0.35 | 45 beats min-1 | 1.2 µM | –
7 | Oc1cc2c(cc1O)CC(NC1CCc3cc(O)c(O)cc3C1)CC2 (centres undefined) | 84 mmHg | 78 mmHg | 31 beats min-1 | 2650 nM/kg | 961 nM/kg | – | 0.38 | 0.08 | 62 beats min-1 | – | EC20 [16]: 2.4 µM; EC20 [17]: > 110 µM
8 | CC(C)NC1CCc2c(ccc(O)c2O)C1 (centres undefined) | – | -66 mmHg | 20 beats min-1 | – | 110 nM/kg | 21 µM | 1.16 | 0.55 | – | 1.7 µM | BP [13]: CF(100) levels not obtained; HR [14]: CF(100) levels not obtained; Potency [18]: CF(100) levels not obtained
9 | CC(CCc1ccc(O)cc1)NCCc1ccc(O)c(O)c1 (centres undefined) [DOBUTAMINE] | 4 mmHg | 3 mmHg | 3 beats min-1 | 13.2 nM/kg | 4.1 nM/kg | 0.15 µM | 1.12 | 0.9 | 17 beats min-1 | 0.47 µM | –
10 | CC(CCc1ccc(O)cc1)NC1CCc2cc(O)c(O)cc2C1 (centres undefined) | 60 mmHg | 13 mmHg | -3 beats min-1 | 410 nM/kg | 140 nM/kg | – | 0.38 | 0.15 | 19 beats min-1 | – | EC20 [16]: 2.7 µM; EC20 [9]: > 110 µM
11 | CC(Cc1ccc(O)c(O)c1)NC1CCc2c(ccc(O)c2O)C1 (centres undefined) | -54 mmHg | -42 mmHg | 26 beats min-1 | 20.1 nM/kg | 7.2 nM/kg | 0.25 µM | 1.02 | 0.87 | 40 beats min-1 | 0.16 µM | –
12 | CC(Cc1ccc(O)c(O)c1)NC1CCc2cc(O)c(O)cc2C1 (centres undefined) | – | -39 mmHg | -5 beats min-1 | 27 nM/kg | 11.4 nM/kg | 0.28 µM | 0.95 | 0.69 | 4 beats min-1 | – | EC50 [9]: 2.2 µM
13 | CC(CCc1ccc(O)cc1)NC1CCc2c(ccc(O)c2O)C1 (centres undefined) | -61 mmHg | -51 mmHg | 20 beats min-1 | 196 nM/kg | 27.7 nM/kg | 0.73 µM | 1.11 | 0.78 | 41 beats min-1 | 1.8 µM | –
14 | CC(C)NC1CCc2cc(O)c(O)cc2C1 (centres undefined) | – | 46 mmHg | 9 beats min-1 | – | 1560 nM/kg | 49 µM | 0.78 | 0.24 | – | – | BP [19]: CF(100) level not obtained; HR [20]: CF(100) level not obtained; Potency [21]: CF(100) level not obtained; EC20 [9]: 200 µM
